pIC50: −log10 of the molar value. ≈ marks a conversion by molar mass, not a printed value. Values belong to the compound of their own block, whether it stands above or below them. Calls of active or inactive are those of the source.
What was measured:
[1] = Efflux ratio of apparent permeability in human Caco2 cells at 2 uM after 2 hrs by LC/MS/MS analysis; format: ADME, cell-based; conditions: Caco-2
Procedure, shortened: (§1)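 Caco-2 cells seeded at 4.5 x 10^4 per well on 0.4 µm inserts and grown 15 days. Assay in FCS-free Hepes-carbonate buffer pH 7.2, with TEER checked. Compound at 2 µM final added apically or basolaterally; both sides sampled before and after 2 h at 37 °C. Papp from peak areas; efflux ratio = Papp B-A / Papp A-B; recovery calculated.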

[2] = Intrinsic clearance in Han Wistar rat hepatocytes assessed as blood clearance at 1 uM after 90 mins by LC-MS/MS analysis; format: ADME, cell-based, Hepatocyte
Procedure, shortened: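 Rat hepatocytes isolated with a Percoll gradient, viability by trypan blue; 1.0 × 10^6 viable cells/mL in WME + 5% FCS, compound at 1 µM, shaken at 580 rpm. Sampled 2–90 min into cold methanol; LC-MS/MS.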

[3] = target: Prostaglandin E2 receptor EP4 subtype (Homo sapiens, UniProt P35408); assay: Antagonist activity at human EP4R assessed as inhibition of agonist-induced cAMP production by fluorescent cAMP tracer cAMP-d2 based FRET assay; format: functional
[4] = Apparent permeability from apical to basolateral side in human Caco2 cells at 2 uM after 2 hrs by LC/MS/MS analysis; format: ADME, cell-based; conditions: Caco-2; procedure, shortened: as §1
[5] = target: Prostaglandin E2 receptor EP4 subtype (Mus musculus, UniProt P32240); assay: Antagonist activity at mouse EP4R assessed as inhibition of agonist-induced cAMP production by fluorescent cAMP tracer cAMP-d2 based FRET assay; format: functional
Rattus norvegicus = assay: Antinociceptive activity in Sprague-Dawley rat model of dmPGE2-induced pain behavior assessed as increase in paw withdrawal thresholds at 5 mg/kg, po pretreated 60 mins before dmPGE2 addition and measured after 30 mins post dmPGE2 injection; format: functional, organism-based
Procedure, shortened: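 Male Sprague-Dawley rats, 220–265 g. Compound suspended in 0.5% CMC and given orally; vehicle controls. At 60 min, 10 µg dmPGE2 in PBS injected into the plantar surface of the left hind paw. Electronic von Frey thresholds taken 30 min later, mean of 3 per paw, against day −1 baseline. Mean ±SD; Grubbs outlier test; 1-way ANOVA with Dunnett's test.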

[6] = Kinetic solubility of the compound; format: physicochemical; conditions: read-out: Kinetic_solubility
[7] = Lipophilicity, log D of the compound at pH 7.4; format: physicochemical; conditions: buffer
[8] = Kinetic solubility of the compound at pH 6.5; format: physicochemical; conditions: buffer, read-out: Kinetic_solubility
[9] = target: T1, UDP-glucuronosyltransferase 1A1 (Rattus norvegicus, UniProt Q64550); assay: Drug metabolism in rat hepatocytes assessed as UGT1A1-mediated acylglucuronide metabolite formation at 10 uM after 4 hrs by HPLC-UV and mass spectrometric analysis; format: ADME, cell-based
T1 sequence (Q64550 whole entry): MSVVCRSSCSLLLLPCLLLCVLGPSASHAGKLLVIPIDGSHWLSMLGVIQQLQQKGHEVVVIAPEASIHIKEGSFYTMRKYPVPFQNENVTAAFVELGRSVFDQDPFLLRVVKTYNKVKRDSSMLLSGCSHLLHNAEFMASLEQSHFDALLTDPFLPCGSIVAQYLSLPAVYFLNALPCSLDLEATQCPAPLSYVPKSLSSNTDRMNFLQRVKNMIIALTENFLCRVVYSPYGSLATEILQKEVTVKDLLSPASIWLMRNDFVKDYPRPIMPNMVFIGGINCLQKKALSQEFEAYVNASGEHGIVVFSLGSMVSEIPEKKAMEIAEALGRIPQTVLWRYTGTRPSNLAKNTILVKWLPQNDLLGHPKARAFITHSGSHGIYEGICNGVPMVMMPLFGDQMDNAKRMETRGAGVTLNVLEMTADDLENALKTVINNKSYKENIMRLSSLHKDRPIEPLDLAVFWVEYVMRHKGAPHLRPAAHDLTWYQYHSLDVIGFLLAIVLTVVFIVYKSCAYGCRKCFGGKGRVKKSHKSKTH

[10] = Half life in Wistar rat at 1 mg/kg, iv by LC-MS/MS analysis; format: ADME, organism-based; conditions: in vivo
Procedure, shortened: (§2)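 Male Wistar rats dosed iv (0.3–1 mg/kg) or intragastrically (0.5–10 mg/kg) as solutions with solubilizers such as PEG400; cassette dosing of up to 3 compounds in some studies. Jugular blood taken 2 min to 24 h into Li-heparin tubes. Plasma precipitated with acetonitrile and run by LC-MS/MS. Non-compartmental PK analysis.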

[11] = Volume of distribution at steady state in Wistar rat at 1 mg/kg, iv by LC-MS/MS analysis; format: ADME, organism-based; conditions: in vivo, read-out: Vdss; procedure, shortened: as §2
[12] = Dose normalized AUC in Wistar rat at 1 mg/kg, po by LC-MS/MS analysis; format: ADME, organism-based; conditions: in vivo; procedure, shortened: as §2
[13] = Oral bioavailability in Wistar rat at 1 mg/kg by LC-MS/MS analysis; format: ADME, organism-based; conditions: in vivo; procedure, shortened: as §2
[14] = Blood clearance in Wistar rat at 1 mg/kg, iv by LC-MS/MS analysis; format: ADME, organism-based; conditions: whole blood; procedure, shortened: as §2
[15] = Blood clearance in Wistar rat at 1 mg/kg, po by LC-MS/MS analysis; format: ADME, organism-based; conditions: whole blood; procedure, shortened: as §2
[16] = Volume of distribution at steady state in Wistar rat at 1 mg/kg, po by LC-MS/MS analysis; format: ADME, organism-based; conditions: in vivo; procedure, shortened: as §2
[17] = target: T2, UDP-glucuronosyltransferase 1A1 (Homo sapiens, UniProt P22309); assay: Drug metabolism in human hepatocytes assessed as UGT1A1-mediated acylglucuronide metabolite formation at 10 uM after 4 hrs by HPLC-UV and mass spectrometric analysis; format: ADME, cell-based
T2 sequence (P22309 whole entry): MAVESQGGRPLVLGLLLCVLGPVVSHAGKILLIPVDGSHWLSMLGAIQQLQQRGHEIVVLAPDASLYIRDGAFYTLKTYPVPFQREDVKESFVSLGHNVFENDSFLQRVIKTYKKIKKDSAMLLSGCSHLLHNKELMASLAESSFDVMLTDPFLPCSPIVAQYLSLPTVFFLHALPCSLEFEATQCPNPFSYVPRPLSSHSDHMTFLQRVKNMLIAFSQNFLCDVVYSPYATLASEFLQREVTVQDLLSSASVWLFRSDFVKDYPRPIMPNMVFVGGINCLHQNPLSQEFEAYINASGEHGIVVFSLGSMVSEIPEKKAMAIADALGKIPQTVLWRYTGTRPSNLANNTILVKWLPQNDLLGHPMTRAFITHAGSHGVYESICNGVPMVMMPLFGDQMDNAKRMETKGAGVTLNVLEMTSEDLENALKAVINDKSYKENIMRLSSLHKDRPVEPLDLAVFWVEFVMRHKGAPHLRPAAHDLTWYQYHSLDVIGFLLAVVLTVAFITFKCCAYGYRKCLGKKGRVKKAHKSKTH

Chain of Prostaglandin E2 receptor EP4 subtype (Homo sapiens, UniProt P35408) (P35408 whole entry): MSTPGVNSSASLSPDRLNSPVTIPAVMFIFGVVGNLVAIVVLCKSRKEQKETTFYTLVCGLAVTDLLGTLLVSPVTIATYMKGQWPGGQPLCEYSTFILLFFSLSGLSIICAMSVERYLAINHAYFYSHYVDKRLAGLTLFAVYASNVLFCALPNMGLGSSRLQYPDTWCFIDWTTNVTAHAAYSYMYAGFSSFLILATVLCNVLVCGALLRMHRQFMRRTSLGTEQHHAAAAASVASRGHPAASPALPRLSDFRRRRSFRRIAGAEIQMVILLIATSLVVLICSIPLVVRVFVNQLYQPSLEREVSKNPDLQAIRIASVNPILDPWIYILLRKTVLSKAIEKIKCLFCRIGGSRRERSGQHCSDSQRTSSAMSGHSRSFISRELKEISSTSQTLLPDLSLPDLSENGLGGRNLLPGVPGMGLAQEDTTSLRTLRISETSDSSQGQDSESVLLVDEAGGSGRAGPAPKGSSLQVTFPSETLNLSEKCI
Chain of Prostaglandin E2 receptor EP4 subtype (Mus musculus, UniProt P32240) (P32240 whole entry): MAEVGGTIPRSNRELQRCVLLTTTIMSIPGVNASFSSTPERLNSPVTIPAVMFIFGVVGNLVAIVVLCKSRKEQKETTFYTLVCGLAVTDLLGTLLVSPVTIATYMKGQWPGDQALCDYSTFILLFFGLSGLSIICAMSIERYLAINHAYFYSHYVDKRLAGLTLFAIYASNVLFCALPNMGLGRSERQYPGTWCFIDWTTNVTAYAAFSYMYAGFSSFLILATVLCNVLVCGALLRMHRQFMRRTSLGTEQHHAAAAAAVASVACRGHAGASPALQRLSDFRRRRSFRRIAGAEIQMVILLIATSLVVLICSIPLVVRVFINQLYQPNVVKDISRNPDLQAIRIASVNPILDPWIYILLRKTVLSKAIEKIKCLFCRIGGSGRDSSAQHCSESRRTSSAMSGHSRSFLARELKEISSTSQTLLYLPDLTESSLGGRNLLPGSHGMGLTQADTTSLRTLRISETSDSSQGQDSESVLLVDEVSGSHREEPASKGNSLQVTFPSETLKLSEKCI

efflux ratio at 2 h, 2 µM [1]: 3.3 | CLhep predicted at […], 1 µM [2]: 11.7 mL/min/kg | pIC50 [3]: 8.21 | Papp A→B at 2 h, 2 µM [4]: 2.63 ×10⁻⁶ cm/s
SMILES: CCn1c2ccccc2c2cc(-c3nc4cc(-c5noc(=O)[nH]5)ccc4n3CCOC)ccc21

efflux ratio at 2 h, 2 µM [1]: 0.5 | CLhep predicted at […], 1 µM [2]: 10 mL/min/kg | pIC50 [3]: 8.36 | Papp A→B at 2 h, 2 µM [4]: 20.8 ×10⁻⁶ cm/s
SMILES: CCn1c2ccc(Cl)cc2c2cc(-c3nc4c(C)c(C(=O)O)ccc4n3CCOC)ccc21

pIC50 [3]: 6.83
SMILES: CCn1c2ccccc2c2cc(-c3nc4cc(C(=O)NS(=O)(=O)N(C)C)ccc4n3CCOC)ccc21

pIC50 [3]: 8.17
SMILES: CCn1c2ccccc2c2cc(-c3nc4cc(-c5nnn[nH]5)ccc4n3CCOC)ccc21

pIC50 [3]: 8.38
SMILES: CCn1c2ccc(-c3nc4c(C)c(C(=O)O)ccc4n3CCOC)cc2c2cccc(C)c21

pIC50 [5]: 7.09 | pIC50 [3]: 8.33
SMILES: CCn1c2ccccc2c2cc(-c3nc4cc(C(=O)O)ccc4n3CCOC)ccc21

pIC50 [3]: 7.80
SMILES: CCn1c2ccccc2c2cc(-c3nc4c(Cl)c(C(=O)O)ccc4n3CCOC)ccc21

pIC50 [3]: 5.85
SMILES: CCn1c2ccccc2c2cc(-c3nc4ccc(C(=O)O)cc4n3CCOC)ccc21

pIC50 [3]: 7.26
SMILES: CCn1c2ccc(-c3nc4c(C)c(C(=O)O)ccc4n3CCOC)cc2c2c(C)cccc21

pIC50 [3]: 5.51
SMILES: CCn1c2ccccc2c2cc(-c3nc4cc(C(=O)O)ccc4n3-c3ccccc3)ccc21

pIC50 [3]: 7.29
SMILES: CCn1c2ccccc2c2cc(-c3nc4cc(C(=O)O)ccc4n3CC3CCO3)ccc21 (stereo not drawn)

pIC50 [3]: 7.76
SMILES: CCn1c2ccc(-c3nc4c(C)c(C(=O)O)ccc4n3CCOC)cc2c2cc(C(F)(F)F)ccc21

pIC50 [3]: 6.78
SMILES: CCn1c2ccccc2c2cc(-c3nc4cc(C(=O)O)ccc4n3C)ccc21

pIC50 [3]: 6.12
SMILES: CCn1c2ccccc2c2cc(-c3nc4cc(C(=O)O)c(Cl)cc4n3CCOC)ccc21

pIC50 [3]: 6.44
SMILES: CCn1c2ccc(OC(F)(F)F)cc2c2cc(-c3nc4c(C)c(C(=O)O)ccc4n3CCOC)ccc21

efflux ratio at 2 h, 2 µM [1]: 0.9 | CLhep predicted at […], 1 µM [2]: 30 mL/min/kg | Papp A→B at 2 h, 2 µM [4]: 1.24 ×10⁻⁶ cm/s
SMILES: CCn1c2ccccc2c2cc(-c3nc4cc(-c5n[nH]c(=O)o5)ccc4n3CCOC)ccc21

pIC50 [3]: 6.65
SMILES: CCn1c2ccccc2c2cc(-c3nc4cc(S(=O)(=O)O)ccc4n3CCOC)ccc21

CLhep predicted at […], 1 µM [2]: 26.7 mL/min/kg
SMILES: CCn1c2ccccc2c2cc(-c3nc4cc(C(=O)NS(C)(=O)=O)ccc4n3CCOC)ccc21

SMILES: CCn1c2ccc(C)cc2c2cc(-c3nc4c(C)c(C(=O)O)ccc4n3CCOC)ccc21
Activity (Rattus norvegicus): Active

pIC50 [5]: 6.95 | pIC50 [3]: 7.89 | solubility kinetic [6]: 3.2 µg/mL (≈ 7.81 µM) | logD [7]: 3
SMILES: CCn1c2ccccc2c2cc(-c3nc4cc(C(=O)O)ccc4n3CC3CC3)ccc21

pIC50 [3]: 8.37
SMILES: CCn1c2ccccc2c2cc(-c3nc4c(F)c(C(=O)O)ccc4n3CCOC)ccc21

pIC50 [3]: 6.54 | solubility kinetic [6]: < 0.1 µg/mL | logD [7]: 4.1
SMILES: CCn1c2ccccc2c2cc(-c3nc4cc(C(=O)NC)ccc4n3CC3CC3)ccc21

pIC50 [3]: 7.47
SMILES: Cn1c2ccccc2c2cc(-c3nc4cc(C(=O)O)ccc4n3CC3CC3)ccc21

pIC50 [3]: 7.46
SMILES: CCn1c2ccccc2c2cc(-c3nc4cc(C(=O)O)c(F)cc4n3CCOC)ccc21

pIC50 [3]: 7.18
SMILES: CCn1c2ccc(-c3nc4c(C)c(C(=O)O)ccc4n3CCOC)cc2c2c(Cl)cccc21

solubility kinetic [8]: 150 µg/mL (≈ 351 µM) | Drug metabolism [9]: Metabolite_Detected | efflux ratio at 2 h, 2 µM [1]: 1.1 | half-life [10]: 4.9 h | CLhep predicted at […], 1 µM [2]: 1.67 to 2.5 mL/min/kg | pIC50 [3]: 7.61 | Vd [11]: 0.36 L/kg | AUC/dose [12]: 20 kg·h/L | bioavailability [13]: 92% | clearance [14]: 1 mL/min/kg | CL/F [15]: 1 mL/min/kg | Vdss [16]: 0.36 L/kg | Papp A→B at 2 h, 2 µM [4]: 13.5 ×10⁻⁶ cm/s | Drug metabolism [17]: Metabolite_Detected
SMILES: CCn1c2ccccc2c2cc(-c3nc4c(C)c(C(=O)O)ccc4n3CCOC)ccc21
